Here are results for 5 molecules from ChEMBL document CHEMBL6127135, “Generation of BT-Amide, a Bone-Targeted Pyk2 Inhibitor, Effective via Oral Administration, for the Prevention of Glucocorticoid-Induced Bone Loss” (J Med Chem, 2024).

Calls of active or inactive are those of the source. The rule behind the calls is not given here.

Data set [1] is described as follows: Toxicity in Glucocorticoid-induced C57BL/6 mouse bone loss model assessed as adverse effect by measuring mouse with skin lesions at 10 mg/kg/day, po treatment initiated 3 days prior to glucocorticoid challenge measured after 2 weeks. The data set is classed as organism-based. To be noted: in vivo, 408 h, time 17 day. In a few lines: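 Female C57BL/6 mice, 4 months old; oral gavage 10 mg/kg 5 times per week from 3 days before placebo or prednisolone (2.1 mg/kg/d) pellet implantation. Mice scored for development of skin lesions during the study.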

Another data set has as its system Mus musculus. The experiment in a line: In vivo inhibition of Glucocorticoid-induced bone loss in C57BL/6 mouse assessed as prevention of bone loss by measuring increase in bone mineral density at 10 mg/kg/day, po treatment initiated 3 days prior to glucocorticoid challenge measured after 2 weeks. The data set is classed as functional, organism-based. The conditions noted are these: time 17.0 day. The method, boiled down:
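Female C57BL/6 mice, 4 months old, randomized; oral gavage 10 mg/kg 5 times per week, starting 3 days before subcutaneous slow-release pellet (placebo or prednisolone 2.1 mg/kg/d). Total-body BMD (head and tail excluded) by DEXA after 2 weeks; analysis blinded. Two-way ANOVA with Tukey post hoc, N = 9–10.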

Data set [2] concerns the target Protein-tyrosine kinase 2-beta (Homo sapiens, UniProt Q14289). The experiment in a line: Inhibition of Pyk2 kinase (unknown origin) by bioluminescent ADP-Glo kinase assay. The method, boiled down:
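ADP-Glo luminescent read-out of ADP formation, run per kit instructions; inhibitors tested as 8-point half-log dilution series, 1 uM down to 0.316 nM. IC50 obtained by fitting dose–response curves with an [inhibitor] vs normalized response model; each compound tested at least 3 times.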

Data set [3] is described as follows: Toxicity in Glucocorticoid-induced C57BL/6 mouse bone loss model assessed as circulating organ toxicity in serum by measuring total bilirubin at 10 mg/kg/day, po treatment initiated 3 days prior to glucocorticoid challenge measured after 2 weeks. The data set is classed as organism-based. To be noted: in vivo, 408 h, time 17 day. In a few lines:
(§1)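 Same mouse regimen: 4-month-old female C57BL/6, gavage 10 mg/kg 5×/week, prednisolone 2.1 mg/kg/d or placebo pellets. At study end, blood collected after isoflurane sedation and euthanasia. 14-parameter Comprehensive Diagnostic Profile analyser panel on plasma. Untreated and vehicle mice served as controls. N = 9–10, mean ± SD.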

Data set [4] is described as follows: Toxicity in Glucocorticoid-induced C57BL/6 mouse bone loss model assessed as circulating organ toxicity in serum by measuring amylase at 10 mg/kg/day, po treatment initiated 3 days prior to glucocorticoid challenge measured after 2 weeks. To be noted: in vivo, 408 h, time 17 day. The data set is classed as organism-based. In a few lines:
as §1

Data set [5] in a line: Toxicity in Glucocorticoid-induced C57BL/6 mouse bone loss model assessed as circulating organ toxicity in serum by measuring Albumin at 10 mg/kg/day, po treatment initiated 3 days prior to glucocorticoid challenge measured after 2 weeks. The data set is classed as organism-based. The conditions noted are these: in vivo, 408 h, time 17 day. In a few lines: as §1
Data set [6] is described as follows: Toxicity in Glucocorticoid-induced C57BL/6 mouse bone loss model assessed as circulating organ toxicity in serum by measuring blood urea nitrogen at 10 mg/kg/day, po treatment initiated 3 days prior to glucocorticoid challenge measured after 2 weeks. The data set is classed as organism-based. To be noted: in vivo, 408 h, time 17 day. The method, boiled down: as §1

Data set [7] in a line: Toxicity in Glucocorticoid-induced C57BL/6 mouse bone loss model assessed as circulating organ toxicity in serum by measuring sodium at 10 mg/kg/day, po treatment initiated 3 days prior to glucocorticoid challenge measured after 2 weeks. It counts as organism-based. To be noted: in vivo, 408 h, time 17 day. In a few lines:
as §1

A short description of data set [8]: Toxicity in Glucocorticoid-induced C57BL/6 mouse bone loss model assessed as circulating organ toxicity in serum by measuring potassium at 10 mg/kg/day, po treatment initiated 3 days prior to glucocorticoid challenge measured after 2 weeks. It counts as organism-based. The conditions noted are these: in vivo, 408 h, time 17 day. The method, boiled down: as §1

Data set [9] in a line: Toxicity in Glucocorticoid-induced C57BL/6 mouse bone loss model assessed as circulating organ toxicity in serum by measuring calcium at 10 mg/kg/day, po treatment initiated 3 days prior to glucocorticoid challenge measured after 2 weeks. The data set is classed as organism-based. The conditions noted are these: in vivo, 408 h, time 17 day. The method, boiled down: as §1

Data set [10] can be described thus: Toxicity in Glucocorticoid-induced C57BL/6 mouse bone loss model assessed as circulating organ toxicity in serum by measuring phosphorus at 10 mg/kg/day, po treatment initiated 3 days prior to glucocorticoid challenge measured after 2 weeks. To be noted: in vivo, 408 h, time 17 day. It counts as organism-based. In a few lines: as §1
Data set [11] can be described thus: Toxicity in Glucocorticoid-induced C57BL/6 mouse bone loss model assessed as circulating organ toxicity in serum by measuring alkaline phosphatase at 10 mg/kg/day, po treatment initiated 3 days prior to glucocorticoid challenge measured after 2 weeks. The data set is classed as organism-based. The conditions noted are these: in vivo, 408 h, time 17 day. In a few lines: as §1

A short description of data set [12]: Toxicity in Glucocorticoid-induced C57BL/6 mouse bone loss model assessed as circulating organ toxicity in serum by measuring […] at 10 mg/kg/day, po treatment initiated 3 days prior to glucocorticoid challenge measured after 2 weeks. The data set is classed as organism-based. To be noted: in vivo, 408 h, time 17 day. The method, boiled down:
as §1

Data set [13] can be described thus: Toxicity in Glucocorticoid-induced C57BL/6 mouse bone loss model assessed as circulating organ toxicity in serum by measuring Total protein at 10 mg/kg/day, po treatment initiated 3 days prior to glucocorticoid challenge measured after 2 weeks. The conditions noted are these: in vivo, 408 h, time 17 day. The data set is classed as organism-based. In a few lines: as §1

Data set [14] can be described thus: Toxicity in Glucocorticoid-induced C57BL/6 mouse bone loss model assessed as circulating organ toxicity in serum by measuring glucose at 10 mg/kg/day, po treatment initiated 3 days prior to glucocorticoid challenge measured after 2 weeks. It counts as organism-based. To be noted: in vivo, 408 h, time 17 day. In a few lines: as §1
The nature of data set [15]: Toxicity in Glucocorticoid-induced C57BL/6 mouse bone loss model assessed as adverse effect at 10 mg/kg/day, po treatment initiated 3 days prior to glucocorticoid challenge measured after 2 weeks. To be noted: in vivo, 408 h, time 17 day. It counts as organism-based.
Data set [16] is described as follows: Toxicity in Glucocorticoid-induced C57BL/6 mouse bone loss model assessed as circulating organ toxicity in serum by measuring creatinine at 10 mg/kg/day, po treatment initiated 3 days prior to glucocorticoid challenge measured after 2 weeks. To be noted: in vivo, 408 h, time 17 day. The data set is classed as organism-based. In a few lines:
as §1

Chain of Protein-tyrosine kinase 2-beta (Q14289 whole entry): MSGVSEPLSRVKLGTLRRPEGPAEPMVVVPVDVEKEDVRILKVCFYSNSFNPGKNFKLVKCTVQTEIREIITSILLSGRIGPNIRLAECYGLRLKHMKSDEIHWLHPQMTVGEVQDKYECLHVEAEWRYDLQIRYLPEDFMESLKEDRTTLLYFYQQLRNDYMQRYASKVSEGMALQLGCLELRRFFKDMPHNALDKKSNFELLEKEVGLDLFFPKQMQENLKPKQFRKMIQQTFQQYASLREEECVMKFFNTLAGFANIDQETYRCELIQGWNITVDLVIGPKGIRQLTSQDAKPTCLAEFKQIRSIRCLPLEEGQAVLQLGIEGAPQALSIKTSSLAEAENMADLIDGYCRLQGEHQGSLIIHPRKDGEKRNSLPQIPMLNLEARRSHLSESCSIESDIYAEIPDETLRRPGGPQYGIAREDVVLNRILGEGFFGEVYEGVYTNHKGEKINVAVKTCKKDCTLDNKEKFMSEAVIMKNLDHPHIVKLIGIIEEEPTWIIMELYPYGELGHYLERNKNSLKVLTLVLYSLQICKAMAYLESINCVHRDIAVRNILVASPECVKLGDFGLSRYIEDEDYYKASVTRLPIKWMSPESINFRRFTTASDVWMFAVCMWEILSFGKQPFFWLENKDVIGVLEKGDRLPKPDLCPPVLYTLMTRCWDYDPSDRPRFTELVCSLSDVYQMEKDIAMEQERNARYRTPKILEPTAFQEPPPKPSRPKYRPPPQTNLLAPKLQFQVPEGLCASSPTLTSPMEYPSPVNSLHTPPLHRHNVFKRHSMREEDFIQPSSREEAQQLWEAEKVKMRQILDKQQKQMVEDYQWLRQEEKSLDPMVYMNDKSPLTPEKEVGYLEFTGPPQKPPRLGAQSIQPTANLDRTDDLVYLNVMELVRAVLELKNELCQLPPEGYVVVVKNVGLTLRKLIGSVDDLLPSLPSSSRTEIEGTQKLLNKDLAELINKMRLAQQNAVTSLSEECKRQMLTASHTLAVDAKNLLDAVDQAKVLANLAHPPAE

For the molecule `CNC(=O)c1ccccc1Nc1nc(Nc2ccc(OC(=O)CCCCC(=O)NCCCC(O)(P(=O)(O)O)P(=O)(O)O)cc2OC)ncc1Cl`, in data set [1], the Activity result is on record as “Non-Toxic”. For the same molecule, the outcome in the data set on Mus musculus was inactive.
In data set [2], `CNC(=O)c1ccccc1Nc1nc(Nc2ccc(N)cc2OC)ncc1Cl` yielded an IC50 of 43.5 nM. This lies in the double-digit nanomolar range.
Molecule `CNC(=O)c1ccccc1Nc1nc(Nc2ccc(N3CCC(O)CC3)cc2OC)ncc1Cl` came in with an IC50 in [2] of 101 nM.
As for `CNC(=O)c1ccccc1Nc1nc(Nc2ccc(N3CCOCC3)cc2OC)ncc1Cl`, the Activity in data set [1] worked out at 15%. In addition, in data set [2], the IC50 came to 16.9 nM. In addition, the result in the data set on Mus musculus was Active.
In the case of `CNC(=O)c1ccccc1Nc1nc(Nc2ccc(NC(=O)CCCCC(=O)NCCCC(O)(P(=O)(O)O)P(=O)(O)O)cc2OC)ncc1Cl`, the Activity result in data set [3], in data set [4], in data set [5], in data set [6], in data set [7] and in [8] was “Non-Toxic” in each case. For the same molecule, the Activity result in data set [9], in data set [10], in [11], in data set [12], in data set [13] and in data set [14] was “Non-Toxic” in each case. Moreover, the Activity entry in [15] and in data set [16] was “Non-Toxic” in each case. Besides, the midpoint of inhibition in data set [2], the IC50, lay at 44.7 nM. Also, the outcome in the data set on Mus musculus was Active.
